Measured values from ChEMBL document CHEMBL4414574, “Structure-Based Discovery and Development of a Series of Potent and Selective Bromodomain and Extra-Terminal Protein Inhibitors” (J Med Chem, 2019).
The source made the active and inactive calls. No cut-off for these calls is given here.

Tests used:
[1] = molecular target: Histone acetyltransferase KAT2A (Homo sapiens) (UniProt Q92830); assay: Binding affinity to human partial length GCN5L2 (E726 to K837 residues) expressed in Escherichia coli BL21 cells assessed as residual binding level at 1 uM measured after 1 hr by quantitative PCR based BROMOscan assay relative to control
Histone acetyltransferase KAT2A (Homo sapiens), sequence (Q92830 2-837 limits assumed): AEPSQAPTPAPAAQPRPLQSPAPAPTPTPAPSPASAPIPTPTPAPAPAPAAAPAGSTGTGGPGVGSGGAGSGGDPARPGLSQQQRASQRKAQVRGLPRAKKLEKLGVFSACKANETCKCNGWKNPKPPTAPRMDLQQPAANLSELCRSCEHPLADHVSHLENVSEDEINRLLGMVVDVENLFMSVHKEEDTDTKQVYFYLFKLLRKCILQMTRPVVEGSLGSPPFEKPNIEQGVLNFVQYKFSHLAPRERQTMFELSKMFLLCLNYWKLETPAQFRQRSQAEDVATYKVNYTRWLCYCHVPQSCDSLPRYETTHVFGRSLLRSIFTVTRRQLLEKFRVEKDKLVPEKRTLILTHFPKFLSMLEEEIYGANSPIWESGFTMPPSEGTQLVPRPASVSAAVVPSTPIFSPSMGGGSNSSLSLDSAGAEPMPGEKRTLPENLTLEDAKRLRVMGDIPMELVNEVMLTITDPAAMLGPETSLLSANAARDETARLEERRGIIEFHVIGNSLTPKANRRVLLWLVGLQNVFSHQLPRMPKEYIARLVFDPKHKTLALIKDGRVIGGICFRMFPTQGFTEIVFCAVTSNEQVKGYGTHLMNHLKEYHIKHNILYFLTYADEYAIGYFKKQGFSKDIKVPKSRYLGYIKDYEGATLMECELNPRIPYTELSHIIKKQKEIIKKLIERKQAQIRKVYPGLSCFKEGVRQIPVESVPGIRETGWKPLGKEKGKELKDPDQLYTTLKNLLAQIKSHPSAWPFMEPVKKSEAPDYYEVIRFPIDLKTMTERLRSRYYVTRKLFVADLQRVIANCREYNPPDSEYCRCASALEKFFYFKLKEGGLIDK
Summary of the method: (§1)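 A BROMOScan competition-binding panel of 32 bromodomains was run at a single 1 μM compound concentration. Results are primary-screen 'Percent Control', where lower values indicate stronger binding.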

Cytochrome P450 2C9 = Cytochrome P450 2C9 (Homo sapiens, UniProt P11712); assay: Time-dependent inhibition of CYP2C9 in human liver microsomes at 10 uM using diclofenac as substrate preincubated up to 30 mins followed by NADPH generating system addition and measured after 10 mins; assay type: ADME
Cytochrome P450 2C9, sequence (P11712 whole entry): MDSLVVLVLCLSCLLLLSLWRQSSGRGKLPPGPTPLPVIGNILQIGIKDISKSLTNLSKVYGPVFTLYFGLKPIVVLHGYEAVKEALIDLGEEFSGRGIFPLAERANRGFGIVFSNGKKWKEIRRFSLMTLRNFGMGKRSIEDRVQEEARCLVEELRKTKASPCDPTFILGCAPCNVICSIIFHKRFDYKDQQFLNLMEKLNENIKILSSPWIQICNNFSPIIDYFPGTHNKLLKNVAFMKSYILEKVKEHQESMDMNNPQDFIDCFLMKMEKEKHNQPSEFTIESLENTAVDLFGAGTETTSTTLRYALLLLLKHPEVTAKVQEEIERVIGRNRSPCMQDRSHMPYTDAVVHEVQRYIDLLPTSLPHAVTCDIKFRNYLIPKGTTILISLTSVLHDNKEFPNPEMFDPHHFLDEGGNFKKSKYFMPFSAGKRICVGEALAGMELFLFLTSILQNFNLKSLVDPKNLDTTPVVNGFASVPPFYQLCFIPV
Summary of the method: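 Human liver microsomes 0.2 mg/mL, 100 mM phosphate pH 7.4, 10 μM test compound, preincubated 0, 5, 10 and 30 min at 37 °C; then NADPH plus probe cocktail (5 μM midazolam, 50 μM testosterone, 5 μM dextromethorphan, 10 μM diclofenac, 50 μM phenacetin, 50 μM S-(+)-mephenytoin) added; 10 min reaction; kobs in units of 10^-4/min.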

[2] = Ratio of drug level in brain to plasma in ICR mouse at 50 mg/kg, po administered via gavage measured after 0.25 to 24 hrs by UPLC/MS analysis; assay type: ADME, organism-based
Summary of the method: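 Male ICR mice dosed orally at 50 mg/kg in 1% DMSO/0.5% HPMC; drug measured in plasma and brain.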

[3] = Half life in rat liver microsomes; assay type: ADME, Microsome
MV4-11 [4] = assay: Antitumor activity against human MV4-11 cells xenografted in po dosed Balb/c nude mouse assessed as tumor growth inhibition administered once daily and measured twice a week by caliper method; assay type: functional, organism-based
[5] = AUC (0 to infinity) in rat plasma at 50 mg/kg, po; assay type: ADME, organism-based; parameters: dose 50 mg/kg, time infinity, route oral
Summary of the method: (§2)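 Compound was given orally or intravenously in 1% DMSO/0.5% HPMC vehicle. Concentrations in plasma, or in brain where stated, gave Tmax, Cmax, T1/2, AUC0-t and AUC0-inf.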

[6] = Half life in rat plasma at 10 mg/kg, po; assay type: ADME, organism-based
[7] = Drug uptake in tumor of Balb/c nude mouse xenografted with human MV4-11 cells at 25 to 50 mg/kg, po measured after 8 hrs; assay type: ADME, organism-based, Neoplasm; details: in vivo
Summary of the method: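 MV4-11 xenografts in BALB/c nude mice given oral compound; drug concentrations in plasma and tumor tissue measured at 1 h and 8 h after dosing.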

Peregrin (Homo sapiens) = Peregrin (Homo sapiens) (UniProt P55201); assay: Binding affinity to human partial length BRPF1 (E627 to G740 residues) expressed in Escherichia coli BL21 cells assessed as residual binding level at 1 uM measured after 1 hr by quantitative PCR based BROMOscan assay relative to control; summary of the method: as §1
[8] = molecular target: Transcription initiation factor TFIID subunit 1-like (Homo sapiens) (UniProt Q8IZX4); assay: Binding affinity to human partial length TAF1L bromodomain 2 (Q1523 to D1654 residues) expressed in Escherichia coli BL21 cells assessed as residual binding level at 1 uM measured after 1 hr by quantitative PCR based BROMOscan assay relative to control
Summary of the method: (§3)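 Bromodomain panel screen (32 bromodomains) run at 1 μM single concentration; primary binding reported as 'Percent Control', lower values meaning stronger interaction.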

MV4-11 [9] = assay: Antitumor activity against human MV4-11 cells xenografted in Balb/c nude mouse assessed as tumor growth inhibition at 25 mg/kg, po administered once daily and measured twice a week by caliper method relative to control; assay type: functional; details: MV4-11, po, read-out: TGI
[10] = molecular target: Bromodomain-containing protein 4 (Homo sapiens, UniProt O60885); assay: Binding affinity to human partial length BRD4 bromodomain 2 long isoform (K333 to E460 residues) expressed in Escherichia coli BL21 cells assessed as residual binding level at 1 uM measured after 1 hr by quantitative PCR based BROMOscan assay relative to control; summary of the method: as §1
[11] = molecular target: Histone acetyltransferase p300 (Homo sapiens) (UniProt Q09472); assay: Binding affinity to human partial length EP300 (A1040 to G1161 residues) expressed in Escherichia coli BL21 cells assessed as residual binding level at 1 uM measured after 1 hr by quantitative PCR based BROMOscan assay relative to control; summary of the method: as §1
[12] = molecular target: Bromodomain and WD repeat-containing protein 1 (Homo sapiens) (UniProt Q9NSI6); assay: Binding affinity to human partial length BRWD1 (A1310 to E1430 residues) expressed in Escherichia coli BL21 cells assessed as residual binding level at 1 uM measured after 1 hr by quantitative PCR based BROMOscan assay relative to control; summary of the method: as §1
Bromodomain and WD repeat-containing protein 1 (Homo sapiens), sequence (Q9NSI6 whole entry, the tested form may be a part): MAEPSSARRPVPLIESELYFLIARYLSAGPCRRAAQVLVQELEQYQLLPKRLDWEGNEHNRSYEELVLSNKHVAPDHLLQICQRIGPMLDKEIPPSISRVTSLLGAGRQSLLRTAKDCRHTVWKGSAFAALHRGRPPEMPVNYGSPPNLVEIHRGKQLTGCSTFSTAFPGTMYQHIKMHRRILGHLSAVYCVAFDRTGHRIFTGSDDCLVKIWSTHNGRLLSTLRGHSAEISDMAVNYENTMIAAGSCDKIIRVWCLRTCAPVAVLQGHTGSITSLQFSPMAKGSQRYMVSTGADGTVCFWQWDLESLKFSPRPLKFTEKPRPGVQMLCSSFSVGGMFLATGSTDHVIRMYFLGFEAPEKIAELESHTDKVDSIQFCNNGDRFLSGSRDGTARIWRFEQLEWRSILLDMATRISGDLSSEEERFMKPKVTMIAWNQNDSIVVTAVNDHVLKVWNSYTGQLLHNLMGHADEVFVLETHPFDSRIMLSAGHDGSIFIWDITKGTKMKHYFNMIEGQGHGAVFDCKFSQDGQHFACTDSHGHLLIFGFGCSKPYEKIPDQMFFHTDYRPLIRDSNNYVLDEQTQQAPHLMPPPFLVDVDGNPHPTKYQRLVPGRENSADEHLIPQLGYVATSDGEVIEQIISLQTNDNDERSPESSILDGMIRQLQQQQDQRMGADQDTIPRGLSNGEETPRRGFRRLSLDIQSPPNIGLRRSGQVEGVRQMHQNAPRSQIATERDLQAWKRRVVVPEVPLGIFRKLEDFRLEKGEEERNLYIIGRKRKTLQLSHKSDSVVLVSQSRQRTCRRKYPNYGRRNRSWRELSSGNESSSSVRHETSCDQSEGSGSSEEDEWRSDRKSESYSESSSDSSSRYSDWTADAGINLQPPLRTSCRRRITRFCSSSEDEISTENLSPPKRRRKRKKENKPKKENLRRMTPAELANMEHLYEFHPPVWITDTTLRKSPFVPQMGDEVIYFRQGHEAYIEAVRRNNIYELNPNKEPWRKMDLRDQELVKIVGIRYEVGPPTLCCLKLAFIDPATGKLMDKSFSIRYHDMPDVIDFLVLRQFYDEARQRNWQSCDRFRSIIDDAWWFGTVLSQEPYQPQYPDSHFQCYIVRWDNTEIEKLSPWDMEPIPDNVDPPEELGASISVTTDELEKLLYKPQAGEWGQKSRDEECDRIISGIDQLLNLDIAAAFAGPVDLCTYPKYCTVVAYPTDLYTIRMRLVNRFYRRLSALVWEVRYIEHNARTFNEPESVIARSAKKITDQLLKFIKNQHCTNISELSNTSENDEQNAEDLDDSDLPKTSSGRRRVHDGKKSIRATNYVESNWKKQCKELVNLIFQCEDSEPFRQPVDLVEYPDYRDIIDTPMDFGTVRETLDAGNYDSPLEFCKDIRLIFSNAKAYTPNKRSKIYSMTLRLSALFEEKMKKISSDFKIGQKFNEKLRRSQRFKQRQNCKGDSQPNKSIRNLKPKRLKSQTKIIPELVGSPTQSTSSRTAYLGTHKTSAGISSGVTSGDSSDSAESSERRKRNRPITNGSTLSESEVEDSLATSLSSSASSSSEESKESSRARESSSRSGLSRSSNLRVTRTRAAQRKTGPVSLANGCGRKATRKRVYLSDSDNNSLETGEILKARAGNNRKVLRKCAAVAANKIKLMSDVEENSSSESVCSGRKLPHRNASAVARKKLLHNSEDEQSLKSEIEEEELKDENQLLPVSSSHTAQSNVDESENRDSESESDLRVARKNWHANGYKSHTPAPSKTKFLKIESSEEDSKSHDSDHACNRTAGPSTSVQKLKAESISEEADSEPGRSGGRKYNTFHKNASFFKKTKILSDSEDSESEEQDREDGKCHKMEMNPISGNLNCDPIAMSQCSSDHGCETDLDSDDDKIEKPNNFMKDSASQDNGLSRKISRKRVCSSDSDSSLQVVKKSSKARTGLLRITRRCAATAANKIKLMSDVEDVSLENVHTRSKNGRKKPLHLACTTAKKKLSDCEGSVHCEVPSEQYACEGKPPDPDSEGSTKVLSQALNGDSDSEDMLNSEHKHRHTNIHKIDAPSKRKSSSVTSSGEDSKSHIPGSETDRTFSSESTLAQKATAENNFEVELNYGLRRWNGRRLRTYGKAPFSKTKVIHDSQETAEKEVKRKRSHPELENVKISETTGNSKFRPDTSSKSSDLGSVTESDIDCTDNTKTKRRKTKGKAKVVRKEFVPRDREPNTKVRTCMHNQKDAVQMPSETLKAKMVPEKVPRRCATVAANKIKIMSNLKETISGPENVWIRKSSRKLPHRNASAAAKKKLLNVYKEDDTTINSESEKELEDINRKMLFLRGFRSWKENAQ

MV4-11 [13] = assay: Antitumor activity against human MV4-11 cells xenografted in Balb/c nude mouse assessed as tumor growth inhibition at 50 mg/kg, po administered once daily and measured twice a week by caliper method relative to control; assay type: functional; details: MV4-11, po, read-out: TGI
BT-549 = assay: Antiproliferative activity against human BT549 cells after 72 hrs by CCK8 or SRB assay; assay type: functional, cell-based
[14] = AUC (0 to infinity) in ICR mouse plasma at 50 mg/kg, po administered via gavage measured after 0.25 to 24 hrs by UPLC/MS analysis; assay type: ADME, organism-based; parameters: dose 50 mg/kg, route oral, time infinity
Summary of the method: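 Male ICR mice were dosed orally in 1% DMSO/0.5% HPMC vehicle. Plasma (and brain, where stated) concentrations gave Tmax, Cmax, T1/2, AUC0-t and AUC0-inf.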

[15] = AUC (0 to t) in dog plasma at 3 mg/kg, po; assay type: ADME, organism-based, Canis lupus familiaris; summary of the method: as §2
[16] = Cmax in rat brain at 50 mg/kg, po; assay type: ADME, organism-based; parameters: dose 50 mg/kg, route oral
SW-620 = assay: Antiproliferative activity against human SW620 cells after 72 hrs by CCK8 or SRB assay; assay type: functional, cell-based
[17] = molecular target: Transcription intermediary factor 1-alpha (Homo sapiens) (UniProt O15164); assay: Binding affinity to human partial length TRIM24 (P790 to P977 residues) expressed in Escherichia coli BL21 cells assessed as residual binding level at 1 uM measured after 1 hr by quantitative PCR based BROMOscan assay relative to control; summary of the method: as §3
Homo sapiens = organism: Homo sapiens; assay: Antiproliferative activity against human TY82 cells after 72 hrs by CCK8 or SRB assay; assay type: functional, cell-based
HuTu80 = assay: Antiproliferative activity against human HuTu 80 cells after 72 hrs by CCK8 or SRB assay; assay type: functional, cell-based
[18] = Half life in rat plasma at 50 mg/kg, po; assay type: ADME, organism-based
MV4-11 [19] = assay: Induction of apoptosis in human MV4-11 cells assessed as reduction in BID level after 24 hrs by Western blot analysis; assay type: functional, cell-based
Summary of the method: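 MV4-11 cells exposed to compound at the indicated doses for 24 h; lysates probed by Western blotting for the target protein, with GAPDH as loading control.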

[20] = molecular target: ATPase family AAA domain-containing protein 2B (Homo sapiens) (UniProt Q9ULI0); assay: Binding affinity to human partial length ATAD2B (Q955 to R1082 residues) expressed in Escherichia coli BL21 cells assessed as residual binding level at 1 uM measured after 1 hr by quantitative PCR based BROMOscan assay relative to control; summary of the method: as §1
ATPase family AAA domain-containing protein 2B (Homo sapiens), sequence (Q9ULI0 whole entry, the tested form may be a part): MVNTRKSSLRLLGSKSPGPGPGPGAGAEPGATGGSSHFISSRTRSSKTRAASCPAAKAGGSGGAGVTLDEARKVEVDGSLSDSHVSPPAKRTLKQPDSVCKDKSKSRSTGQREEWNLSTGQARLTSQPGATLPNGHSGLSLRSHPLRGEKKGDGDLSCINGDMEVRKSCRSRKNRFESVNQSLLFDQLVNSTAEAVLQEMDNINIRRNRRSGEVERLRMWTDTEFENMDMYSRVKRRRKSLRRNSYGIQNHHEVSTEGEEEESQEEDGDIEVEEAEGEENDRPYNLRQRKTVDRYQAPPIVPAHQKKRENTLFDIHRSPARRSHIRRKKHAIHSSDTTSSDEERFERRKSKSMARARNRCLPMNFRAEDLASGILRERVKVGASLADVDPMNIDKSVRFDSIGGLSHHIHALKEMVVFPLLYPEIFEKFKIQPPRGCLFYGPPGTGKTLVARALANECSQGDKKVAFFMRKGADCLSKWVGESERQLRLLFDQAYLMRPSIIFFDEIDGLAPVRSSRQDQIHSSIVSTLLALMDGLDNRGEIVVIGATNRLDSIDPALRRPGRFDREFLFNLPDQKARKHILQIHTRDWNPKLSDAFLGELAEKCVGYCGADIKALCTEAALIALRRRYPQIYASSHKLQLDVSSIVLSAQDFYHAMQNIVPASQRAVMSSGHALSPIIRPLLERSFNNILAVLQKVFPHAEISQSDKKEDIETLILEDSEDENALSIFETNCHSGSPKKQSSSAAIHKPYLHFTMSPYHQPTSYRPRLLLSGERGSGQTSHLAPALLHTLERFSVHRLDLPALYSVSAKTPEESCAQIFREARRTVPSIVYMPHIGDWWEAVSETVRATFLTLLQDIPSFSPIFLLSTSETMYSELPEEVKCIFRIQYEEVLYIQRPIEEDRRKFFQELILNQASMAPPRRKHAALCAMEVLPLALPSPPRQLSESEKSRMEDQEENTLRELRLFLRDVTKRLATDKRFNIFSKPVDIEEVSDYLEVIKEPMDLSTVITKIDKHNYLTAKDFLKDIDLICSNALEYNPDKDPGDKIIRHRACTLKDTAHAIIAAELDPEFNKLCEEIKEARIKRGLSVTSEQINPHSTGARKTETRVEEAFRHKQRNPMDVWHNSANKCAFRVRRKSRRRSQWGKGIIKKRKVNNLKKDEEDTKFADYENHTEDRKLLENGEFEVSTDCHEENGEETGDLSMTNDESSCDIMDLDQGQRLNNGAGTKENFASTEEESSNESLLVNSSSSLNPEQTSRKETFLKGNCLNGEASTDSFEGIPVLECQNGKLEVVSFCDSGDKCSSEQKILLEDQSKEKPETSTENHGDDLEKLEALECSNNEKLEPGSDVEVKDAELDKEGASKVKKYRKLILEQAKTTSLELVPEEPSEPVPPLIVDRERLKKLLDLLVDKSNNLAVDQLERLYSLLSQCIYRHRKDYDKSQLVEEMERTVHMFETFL

Hep 3B2 = assay: Antiproliferative activity against human Hep3B cells after 72 hrs by CCK8 or SRB assay; assay type: functional, cell-based
RKO = assay: Antiproliferative activity against human RKO cells after 72 hrs by CCK8 or SRB assay; assay type: functional, cell-based

**Q.** Which results are given for `Cc1ccc(-n2nc(C(=O)N3C[C@@H](C)N[C@@H](C)C3)nc2-c2ccc3c(c2)N(C2CCCC2)[C@H](C)C(=O)N3C)cc1`?
**A.** Activity [1]: 70 to 100%; TDI (Cytochrome P450 2C9): Not Active; BPR [2]: 13.9%; half-life [3]: 0.817 h; TGI (MV4-11 [4]): Dose-dependent effect; AUC(0-inf) [5]: 4310 ng·h/mL; half-life [6]: 5 h; Drug uptake [7]: Active; Activity (Peregrin (Homo sapiens)): 70 to 100%; Activity [8]: 20 to 50%; inhibition in vivo at 25 mg/kg (MV4-11 [9]): 89.7%; Activity [10]: < 5%; Activity [11]: 20 to 50%; Activity [12]: 70 to 100%; inhibition in vivo at 50 mg/kg (MV4-11 [13]): 95.6%; Activity (BT-549): Active; AUC(0-inf) [14]: 16800 ng·h/mL; AUC(0-t) [15]: 747 ng·h/mL; Cmax [16]: 87.6 ng/mL; Activity (SW-620): Active; Activity [17]: 50 to 70%; Activity (Homo sapiens): Active; Activity (HuTu80): Active; half-life [18]: 6.3 h; Activity (MV4-11 [19]): Dose-dependent effect; Activity [20]: 70 to 100%; Activity (Hep 3B2): Active; Activity (RKO): Active
